Screening data deposited in PubChem BioAssay by several laboratories.
Sampled rows, rich in hits. Any-hit rate of the full collection: about 1.7%.
UCH37 inh: inhibitors of human UCH37 deubiquitinase, primary screen, biochemical, Ub-AMC cleavage, fluorescence | purified proteasome/UCH37 | inhibition, % (test concentration not listed) | 0.33% of 330,000 active | AID 588478, 2011;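 active = mean inhibition over replicate wells above about 20%, limit read from the data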;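 also: 0% = compound-free wells with enzyme and 100% = wells lacking proteasome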
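Material: Human UCH37 enzyme supplied as purified proteasome complex | Schedule: 30 min compound-proteasome preincubation then 25 min substrate reaction, room temperature | Detection: AMC fluorescence from Ub-AMC cleavage, excitation 355 nm, emission 460 nm | Benchmarks: Wells without proteasome as full block, compound-free enzyme plus substrate as uninhibited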
PLCb3 inh: human PLC-beta3 inhibitors, primary screen, biochemical, fluorescence; inhibition, % at 12.2 µM; AID 720704, 2013; 0.18% of 370,000 active; 1-phosphatidylinositol 4,5-bisphosphate phosphodiesterase beta-3 (Homo sapiens), Q01970; Purified PLC-beta3, fluorogenic substrate; in the data active = inhibition above about 11%;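 also: 0% = median of compound wells on plate and 100% = full blocker control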
Rpn11 block: Rpn11 (PSMD14) deubiquitinase inhibitors, primary screen, biochemical, fluorescence polarization, uHTS. 26S proteasome non-ATPase regulatory subunit 14 (Homo sapiens), O00487. human 26S proteasome, Ub4-pepOG fluorescence polarization; 20S core pre-blocked with epoxomicin. inhibition, % at 20 µM. 0.59% of 360,000 active;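 active = inhibition at 20 µM, scaled to each plate's controls, above about 33%, limit read from the data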
PLCg1 inh: PLC-gamma1 enzyme inhibitors, primary screen, biochemical, fluorescence, purified enzyme; 1-phosphatidylinositol 4,5-bisphosphate phosphodiesterase gamma-1 (Homo sapiens), P19174; fluorogenic substrate; inhibition, % at 12.2 µM; 0.84% of 370,000 active; AID 720700, 2013
PLCgamma1 ctr: PLC-gamma1 enzyme inhibitors, counter-screen for PLC-beta3 inhibitor project, biochemical, fluorescence. shares compounds with PLCg1 inh. purified PLC-gamma1, fluorogenic substrate. inhibition, % at 12.3 µM. 3.1% of 3,300 active
PLCb3 confirm: PLC-beta3 inhibitor confirmation, biochemical, fluorescence, purified enzyme | fluorogenic substrate fluorescence | AID 743261, 2014 | inhibition, % at 12.3 µM | shares compounds with PLCg1 inh | 1% of 3,300 active; in the data active = inhibition above about 11%
An asterisk follows results filed as active; x = no result given. Rule as the data show it, unless noted: active = inhibition above about 9.5%; inactive = the rest.

SMILES	UCH37 inh	PLCb3 inh	Rpn11 block	PLCg1 inh	PLCgamma1 ctr	PLCb3 confirm
NC(Cc1ccc([N+](=O)[O-])cc1)=NOC(=O)COc1ccc2ccccc2c1	0.8	x	x	x	x	x
Cc1nn(-c2ccccc2)c(N2CCCC2)c1/C=N/NC(=O)C1CC1	x	-5.5	-5.0	12.0*	1.6	-2.2
Cc1ccc(S(=O)(=O)NC2c3cccc4cccc(c34)C2Sc2n[nH]c(N)n2)cc1 (stereo not drawn)	x	-2.3	14.5	9.9*	-2.8	-2.6
Cc1onc(-c2c(Cl)cccc2Cl)c1C(=O)ONC(=O)c1cc(C(F)(F)F)cc(C(F)(F)F)c1	1.3	5.4	0.2	10.1*	3.8	3.8
CN1CC(=O)N(CC(=O)Nc2ccc(N(C)C)cc2)c2ccccc2C1=O	1.1	4.9	-7.6	13.1*	-0.4	-3.8
CC(=O)Nc1ccc(-c2ccnc3c2CC(C)(C(=O)NCCc2ccccc2)O3)cc1 (stereo not drawn)	x	5.9	6.6	13.7*	-3.6	0.2
O=C(NN=Cc1coc2ccc(Cl)cc2c1=O)c1cc(O)cc(O)c1	-39.2	x	x	x	x	x
CCOc1cccc(CN2CCCC(CCC(=O)NCc3ccccc3F)C2)c1O (stereo not drawn)	-2.1	11.4*	-1.8	11.3*	-6.3	-0.3
COc1ccc(OC)c(/C=C2\Oc3cc(OCC(=O)N4CCC[C@H]4C(=O)O)ccc3C2=O)c1	14.8	x	5.4	x	x	x
NN1C(=O)/C(=C\c2ccco2)SC1=S	6.5	-8.1	9.9	17.6*	-7.2	-5.2
CC(=NNC=O)c1ccncc1	-1.9	x	x	x	x	x
Cc1sc2ccccc2c1CNC[C@H]1O[C@@H](n2cnc(C(N)=O)n2)[C@H](O)[C@@H]1O	x	2.7	0.3	9.8*	-4.1	-3.1
O=[N+]([O-])c1ccc(CSc2nc3ncc(Br)cc3[nH]2)cc1	-0.3	0.3	9.8	11.3*	-2.9	0.0
O=S(=O)(NCCOCCNS(=O)(=O)c1ccccc1)c1ccccc1	0.9	4.9	-7.4	11.0*	6.3	-1.5
N#Cc1c(NC(=O)CSc2nnnn2C2CCCC2)sc2c1CCCC2	4.3	-0.2	-1.0	10.0*	1.9	-6.4
CC(NC(=O)c1ccccc1Cl)C1COc2ccccc2O1 (stereo not drawn)	2.1	13.1*	-2.4	7.4	1.1	0.6
Fc1ccc(-c2cc(-c3cccs3)cc(-c3ccccc3)n2)cc1	2.9	-3.0	2.5	13.9*	5.4	-0.4
CCn1c(SCC(=O)c2ccccc2)nc2c(c1=O)SC(C)C2 (stereo not drawn)	9.0	1.9	-3.8	11.5*	-4.4	-0.4
CC(C)COC(=O)Nc1ccc(C(=O)O)cc1	3.8	13.1*	5.0	3.5	3.9	4.8
COc1ccc(S(=O)(=O)NCCCN2CCCC2=O)cc1OC	0.1	-2.3	-6.3	10.0*	-1.3	2.4
O=C(c1ccc(CSc2nc3ccncc3[nH]2)cc1)N1CCN(c2cccc(Cl)c2)CC1	2.5	2.4	8.7	16.1*	1.7	0.6
Cn1nc(C(F)(F)F)c(C=NOC(=O)c2ccccc2Cl)c1SCc1ccc(Cl)cc1	0.2	x	x	x	x	x
CC(=NNC(=O)CNC(=O)c1cccs1)c1ccc(Cl)c(Cl)c1	5.9	x	x	x	x	x
CC(=NNC(=O)c1cc(C)nc2ccccc12)c1ccco1	8.1	x	x	x	x	x
CC(=NNC(=O)Cc1c(C)[nH][nH]c1=O)c1ccc2ccccc2c1	4.8	x	x	x	x	x
SMILES	UCH37 inh	PLCb3 inh	Rpn11 block	PLCg1 inh	PLCgamma1 ctr	PLCb3 confirm
CN(c1ccc(C(=O)NN=Cc2cccc([N+](=O)[O-])c2)cc1)S(=O)(=O)c1ccccc1	6.3	x	x	x	x	x
CCNC(=O)C1(C)CCN1C(=O)CCc1cccc(Cl)c1 (stereo not drawn)	x	7.6	-3.8	13.5*	-7.7	-4.1
COc1ccc(C=NNC(=O)c2ccn[nH]2)cc1COc1ccc(F)cc1	1.8	x	x	x	x	x
O=C(c1cccnc1)N1CCCC(Nc2ccc(F)cc2)C1 (stereo not drawn)	1.3	-3.9	-0.5	14.5*	-0.8	-1.4
COc1ccc(-n2nc(C(=O)NCC(=O)NC(C)C)c3ccccc3c2=O)cc1Cl	1.2	-72.7	11.7	-43.8	x	x
Cc1cc(C)c(S(=O)(=O)N2CCCCC2)c(C)c1N(C)S(=O)(=O)c1ccccc1	4.0	1.7	-3.7	10.6*	-3.0	3.0
CC(=NNC(=O)c1nnn(-c2nonc2N)c1-c1ccc2c(c1)OCO2)c1ccc(C)cc1	-10.2	x	x	x	x	x
Cc1nn(-c2ccccc2)c(N2CCCC2)c1/C=N/NC(=O)c1ccccc1O	x	-49.0	1.9	-43.2	x	x
CSCC[C@H](NC(=O)CCn1nnc2ccccc2c1=O)C(=O)O	1.2	12.4*	3.1	10.5*	6.2	7.9
CCC1Sc2ccccc2N(CC(=O)NCCC(C)C)C1=O (stereo not drawn)	-0.3	3.1	-10.2	12.6*	-7.2	-1.9
COCc1cc(=O)[nH]c(N=C(N)Nc2ccc(C)cc2C)n1	1.0	x	x	x	x	x
C=CCn1c(N2CCCC2)nc2c1c(=O)n(C)c(=O)n2C	5.0	-0.8	0.5	9.7*	2.9	1.7
C=CC[C@@H](CC(=O)NCCO)C(=O)N[C@@H](COC(=O)[C@@H](CC=C)CC(=O)OC(C)(C)C)Cc1ccccc1	1.1	6.6	6.4	10.0*	-6.5	-4.4
Cn1c(N2CCOCC2)c(C=NOC(=O)c2ccc(F)cc2)c2ccccc21	-3.8	x	x	x	x	x
COc1ccc(NS(=O)(=O)c2cc(NC(=O)c3cccnc3Cl)ccc2N2CCCC2)cc1	1.4	0.2	0.7	10.0*	1.7	-7.0
COc1ccc(NC(=O)CN(C)C(=O)C2CC(=O)N(Cc3ccc(C)cc3)C2)cc1 (stereo not drawn)	3.5	5.5	2.2	11.7*	-3.7	-5.5
COc1ccc(-c2cc(C(=O)Nc3cc(C)nn3-c3ccccc3)no2)cc1	1.8	-0.1	16.4	0.8	x	x
Cc1cccc(-n2cc(CN(C)Cc3nccn3C)c(-c3cccc(F)c3)n2)c1	3.8	4.3	-1.6	11.1*	-3.8	-1.4
COc1ccc(C=NOC(=O)c2ccc(Cl)cc2)c(Cl)c1OC	1.8	x	x	x	x	x
Cc1cc(C)cc(-n2c(C)cc(C=NNC(=O)CN(c3c(C)cccc3C)S(C)(=O)=O)c2C)c1	2.1	x	x	x	x	x
N=c1sccn1CC(=O)NC(=O)NC1CCCC1	x	3.7	-0.4	17.3*	3.4	4.2
COc1cc(C=NN2CCN(c3ccccc3)CC2)cc(OC)c1OC(C)=O	0.7	x	x	x	x	x
CCN(CC)CCCn1c2c(c(SCC(=O)Nc3cccc(C(C)=O)c3)nc1=O)CCC2	3.6	-5.1	1.5	2.2	x	x
